Test results as given in article PMC11027041 (RSC Advances, 2024).

What was measured:
HDAC5 = HDAC5 (Homo sapiens, UniProt Q9UQL6); assay: In vitro HDAC enzyme assay; format: biochemical
SR = assay: NCI-60 antiproliferative screening; format: cell-based; conditions: Homo sapiens, read-out: percent inhibition
SW-620 = assay: NCI-60 antiproliferative screening; format: cell-based; conditions: Homo sapiens, SW-620, read-out: percent inhibition
OVCAR-4 = assay: NCI-60 antiproliferative screening; format: cell-based; conditions: Homo sapiens, OVCAR-4, read-out: percent inhibition
786-0 = assay: NCI-60 antiproliferative screening; format: cell-based; conditions: Homo sapiens, 786-0, read-out: percent inhibition
MDA-MB-435 = assay: NCI-60 antiproliferative screening; format: cell-based; conditions: Homo sapiens, MDA-MB-435, read-out: percent inhibition
MOLT-4 = assay: NCI-60 antiproliferative screening; format: cell-based; conditions: Homo sapiens, MOLT-4, read-out: percent inhibition
HDAC8 = HDAC8 (Homo sapiens, UniProt Q9BY41); assay: In vitro HDAC enzyme assay; format: biochemical
Chain of HDAC8 (Q9BY41 whole entry): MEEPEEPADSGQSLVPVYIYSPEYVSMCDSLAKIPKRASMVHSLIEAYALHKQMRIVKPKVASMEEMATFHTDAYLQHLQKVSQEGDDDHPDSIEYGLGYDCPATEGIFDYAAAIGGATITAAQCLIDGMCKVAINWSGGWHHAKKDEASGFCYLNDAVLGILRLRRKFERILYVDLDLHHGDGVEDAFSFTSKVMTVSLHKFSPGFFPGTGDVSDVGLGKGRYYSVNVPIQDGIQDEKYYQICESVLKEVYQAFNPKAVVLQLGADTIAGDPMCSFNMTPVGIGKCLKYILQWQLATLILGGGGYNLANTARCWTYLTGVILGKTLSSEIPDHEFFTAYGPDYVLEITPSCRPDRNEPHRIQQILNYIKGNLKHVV

MCF7 = assay: NCI-60 antiproliferative screening; format: cell-based; conditions: Homo sapiens, MCF7, read-out: percent inhibition
CAKI-1 = assay: NCI-60 antiproliferative screening; format: cell-based; conditions: Homo sapiens, CAKI-1, read-out: percent inhibition
PC-3 = assay: NCI-60 antiproliferative screening; format: cell-based; conditions: Homo sapiens, PC-3, read-out: percent inhibition
U251 = assay: NCI-60 antiproliferative screening; format: cell-based; conditions: Homo sapiens, U-251, read-out: percent inhibition
NCI-H322M = assay: NCI-60 antiproliferative screening; format: cell-based; conditions: Homo sapiens, read-out: percent inhibition
OVCAR-5 = assay: NCI-60 antiproliferative screening; format: cell-based; conditions: Homo sapiens, OVCAR-5, read-out: percent inhibition
[1] = test system: normal bone marrow cells HS-5; assay: Cell viability assay; format: cell-based; conditions: 72 h, read-out: Antiproliferative IC50 HS-5
How it was run: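 Cells grown in IMDM with 20% FBS, 100 U per mL penicillin and 100 μg per mL streptomycin, then plated in 96-well format. Test compound exposure was 72 h. Alamar blue solution (1 mM, as added) was then applied for a further 5–6 h, and […] was read at 530/590 nm. Data were normalized to vehicle, as means of three independent measurements (standard errors <20%), and IC50 was calculated.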

IGROV1 = assay: NCI-60 antiproliferative screening; format: cell-based; conditions: Homo sapiens, IGROV-1, read-out: percent inhibition
UACC-62 = assay: NCI-60 antiproliferative screening; format: cell-based; conditions: Homo sapiens, UACC-62, read-out: percent inhibition
HOP-92 = assay: NCI-60 antiproliferative screening; format: cell-based; conditions: Homo sapiens, HOP-92, read-out: percent inhibition
[2] = test system: melanoma cell line SK-MEL-2; assay: Cell viability assay; format: cell-based; conditions: Homo sapiens, SK-MEL-2, 72 h, read-out: Antiproliferative IC50 SK-MEL-2
UACC-257 = assay: NCI-60 antiproliferative screening; format: cell-based; conditions: Homo sapiens, UACC-257, read-out: percent inhibition
NCI/ADR-RES = assay: NCI-60 antiproliferative screening; format: cell-based; conditions: Homo sapiens, read-out: percent inhibition
MDA-MB-231/ATCC = assay: NCI-60 antiproliferative screening; format: cell-based; conditions: Homo sapiens, MDA-MB-231, read-out: percent inhibition
OVCAR-8 = assay: NCI-60 antiproliferative screening; format: cell-based; conditions: Homo sapiens, OVCAR-8, read-out: percent inhibition
KM12 = assay: NCI-60 antiproliferative screening; format: cell-based; conditions: Homo sapiens, KM12, read-out: percent inhibition
HDAC11 = HDAC11 (Homo sapiens, UniProt Q96DB2); assay: In vitro HDAC enzyme assay; format: biochemical
Chain of HDAC11 (Q96DB2 whole entry): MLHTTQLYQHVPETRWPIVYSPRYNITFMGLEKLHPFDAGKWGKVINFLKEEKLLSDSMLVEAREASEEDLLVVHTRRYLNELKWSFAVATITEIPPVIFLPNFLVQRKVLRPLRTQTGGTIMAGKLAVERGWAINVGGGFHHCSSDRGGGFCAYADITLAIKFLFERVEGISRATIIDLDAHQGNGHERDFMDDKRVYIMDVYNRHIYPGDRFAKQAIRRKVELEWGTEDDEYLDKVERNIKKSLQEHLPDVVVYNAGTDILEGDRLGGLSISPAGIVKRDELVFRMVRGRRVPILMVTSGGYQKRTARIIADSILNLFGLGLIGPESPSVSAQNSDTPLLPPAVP

NCI-H460 = assay: NCI-60 antiproliferative screening; format: cell-based; conditions: Homo sapiens, NCI-H460, read-out: percent inhibition
CCRF-CEM = assay: NCI-60 antiproliferative screening; format: cell-based; conditions: Homo sapiens, read-out: percent inhibition
[3] = test system: colon cancer cell line HCT-116; assay: Cell viability assay; format: cell-based; conditions: Homo sapiens, HCT-116, 72 h, read-out: Antiproliferative IC50 HCT116
SNB-75 = assay: NCI-60 antiproliferative screening; format: cell-based; conditions: Homo sapiens, SNB-75, read-out: percent inhibition
NCI-H226 = assay: NCI-60 antiproliferative screening; format: cell-based; conditions: Homo sapiens, NCI-H226, read-out: percent inhibition
DU-145 = assay: NCI-60 antiproliferative screening; format: cell-based; conditions: Homo sapiens, DU-145, read-out: percent inhibition
HOP-62 = assay: NCI-60 antiproliferative screening; format: cell-based; conditions: Homo sapiens, HOP-62, read-out: percent inhibition
A498 = assay: NCI-60 antiproliferative screening; format: cell-based; conditions: Homo sapiens, A498, read-out: percent inhibition
TK-10 = assay: NCI-60 antiproliferative screening; format: cell-based; conditions: Homo sapiens, TK-10, read-out: percent inhibition
OVCAR-3 = assay: NCI-60 antiproliferative screening; format: cell-based; conditions: Homo sapiens, OVCAR-3, read-out: percent inhibition
HDAC6 = HDAC6 (Homo sapiens, UniProt Q9UBN7); assay: In vitro HDAC enzyme assay; format: biochemical
Chain of HDAC6 (Q9UBN7 whole entry): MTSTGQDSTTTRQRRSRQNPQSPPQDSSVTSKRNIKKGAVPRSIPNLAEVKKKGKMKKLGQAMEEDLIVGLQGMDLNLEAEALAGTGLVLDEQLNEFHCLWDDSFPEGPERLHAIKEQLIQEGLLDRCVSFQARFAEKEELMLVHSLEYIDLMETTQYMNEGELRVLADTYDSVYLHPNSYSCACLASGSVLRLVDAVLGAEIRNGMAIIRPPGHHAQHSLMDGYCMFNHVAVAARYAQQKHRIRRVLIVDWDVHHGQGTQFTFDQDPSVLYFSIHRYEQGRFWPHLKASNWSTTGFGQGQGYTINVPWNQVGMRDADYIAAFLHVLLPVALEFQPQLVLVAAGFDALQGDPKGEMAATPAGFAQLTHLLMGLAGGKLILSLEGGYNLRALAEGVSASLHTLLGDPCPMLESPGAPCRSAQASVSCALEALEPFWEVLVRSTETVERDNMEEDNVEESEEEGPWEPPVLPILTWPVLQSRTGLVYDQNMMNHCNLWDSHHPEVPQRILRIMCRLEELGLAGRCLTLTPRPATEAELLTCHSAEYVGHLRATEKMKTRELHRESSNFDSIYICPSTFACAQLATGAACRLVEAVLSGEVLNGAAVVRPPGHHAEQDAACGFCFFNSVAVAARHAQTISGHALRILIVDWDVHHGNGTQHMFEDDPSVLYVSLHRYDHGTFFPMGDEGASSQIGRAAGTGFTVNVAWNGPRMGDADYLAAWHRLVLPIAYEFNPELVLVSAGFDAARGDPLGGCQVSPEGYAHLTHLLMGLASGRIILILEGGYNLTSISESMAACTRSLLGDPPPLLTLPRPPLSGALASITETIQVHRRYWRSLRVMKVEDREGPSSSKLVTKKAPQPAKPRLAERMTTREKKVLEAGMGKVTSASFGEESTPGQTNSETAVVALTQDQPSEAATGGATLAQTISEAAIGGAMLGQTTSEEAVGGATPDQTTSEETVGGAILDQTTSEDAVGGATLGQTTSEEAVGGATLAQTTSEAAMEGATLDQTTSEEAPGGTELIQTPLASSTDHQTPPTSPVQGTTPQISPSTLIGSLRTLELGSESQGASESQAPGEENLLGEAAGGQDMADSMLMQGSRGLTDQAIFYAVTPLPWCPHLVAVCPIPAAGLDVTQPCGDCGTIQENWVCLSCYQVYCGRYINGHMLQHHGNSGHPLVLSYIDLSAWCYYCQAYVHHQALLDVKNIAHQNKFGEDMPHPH

BT-549 = assay: NCI-60 antiproliferative screening; format: cell-based; conditions: Homo sapiens, BT-549, read-out: percent inhibition
HDAC1 = HDAC1 (Homo sapiens, UniProt Q13547); assay: In vitro HDAC enzyme assay; format: biochemical
Chain of HDAC1 (Q13547 whole entry): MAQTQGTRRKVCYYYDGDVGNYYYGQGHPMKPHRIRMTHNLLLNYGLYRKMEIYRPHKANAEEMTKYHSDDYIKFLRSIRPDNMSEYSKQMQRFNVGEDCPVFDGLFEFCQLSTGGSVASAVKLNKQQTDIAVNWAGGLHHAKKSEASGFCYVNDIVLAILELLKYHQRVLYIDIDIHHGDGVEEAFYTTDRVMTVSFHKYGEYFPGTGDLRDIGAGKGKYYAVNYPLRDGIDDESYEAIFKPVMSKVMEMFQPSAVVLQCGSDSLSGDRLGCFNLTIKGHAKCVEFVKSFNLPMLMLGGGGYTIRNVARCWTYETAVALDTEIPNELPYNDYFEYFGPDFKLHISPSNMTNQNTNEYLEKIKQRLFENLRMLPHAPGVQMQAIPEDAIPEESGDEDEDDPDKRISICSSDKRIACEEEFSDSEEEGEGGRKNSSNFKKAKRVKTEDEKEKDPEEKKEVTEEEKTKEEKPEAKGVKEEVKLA

HDAC2 = HDAC2 (Homo sapiens, UniProt Q92769); assay: In vitro HDAC enzyme assay; format: biochemical
Chain of HDAC2 (Q92769 whole entry): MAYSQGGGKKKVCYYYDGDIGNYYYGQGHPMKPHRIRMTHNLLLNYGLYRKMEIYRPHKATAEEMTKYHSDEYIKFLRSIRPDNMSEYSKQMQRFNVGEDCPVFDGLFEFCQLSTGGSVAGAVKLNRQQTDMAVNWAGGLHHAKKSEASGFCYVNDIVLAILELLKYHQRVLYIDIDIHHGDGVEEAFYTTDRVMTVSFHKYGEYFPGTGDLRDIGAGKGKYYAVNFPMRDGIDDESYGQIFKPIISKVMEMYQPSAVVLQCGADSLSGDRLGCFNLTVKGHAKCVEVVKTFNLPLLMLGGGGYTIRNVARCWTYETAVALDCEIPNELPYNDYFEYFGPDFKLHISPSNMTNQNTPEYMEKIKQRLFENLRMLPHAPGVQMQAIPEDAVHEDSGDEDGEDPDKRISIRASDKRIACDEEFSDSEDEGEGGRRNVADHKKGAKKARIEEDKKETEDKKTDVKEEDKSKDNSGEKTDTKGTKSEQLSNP

Chain of HDAC5 (Q9UQL6 whole entry): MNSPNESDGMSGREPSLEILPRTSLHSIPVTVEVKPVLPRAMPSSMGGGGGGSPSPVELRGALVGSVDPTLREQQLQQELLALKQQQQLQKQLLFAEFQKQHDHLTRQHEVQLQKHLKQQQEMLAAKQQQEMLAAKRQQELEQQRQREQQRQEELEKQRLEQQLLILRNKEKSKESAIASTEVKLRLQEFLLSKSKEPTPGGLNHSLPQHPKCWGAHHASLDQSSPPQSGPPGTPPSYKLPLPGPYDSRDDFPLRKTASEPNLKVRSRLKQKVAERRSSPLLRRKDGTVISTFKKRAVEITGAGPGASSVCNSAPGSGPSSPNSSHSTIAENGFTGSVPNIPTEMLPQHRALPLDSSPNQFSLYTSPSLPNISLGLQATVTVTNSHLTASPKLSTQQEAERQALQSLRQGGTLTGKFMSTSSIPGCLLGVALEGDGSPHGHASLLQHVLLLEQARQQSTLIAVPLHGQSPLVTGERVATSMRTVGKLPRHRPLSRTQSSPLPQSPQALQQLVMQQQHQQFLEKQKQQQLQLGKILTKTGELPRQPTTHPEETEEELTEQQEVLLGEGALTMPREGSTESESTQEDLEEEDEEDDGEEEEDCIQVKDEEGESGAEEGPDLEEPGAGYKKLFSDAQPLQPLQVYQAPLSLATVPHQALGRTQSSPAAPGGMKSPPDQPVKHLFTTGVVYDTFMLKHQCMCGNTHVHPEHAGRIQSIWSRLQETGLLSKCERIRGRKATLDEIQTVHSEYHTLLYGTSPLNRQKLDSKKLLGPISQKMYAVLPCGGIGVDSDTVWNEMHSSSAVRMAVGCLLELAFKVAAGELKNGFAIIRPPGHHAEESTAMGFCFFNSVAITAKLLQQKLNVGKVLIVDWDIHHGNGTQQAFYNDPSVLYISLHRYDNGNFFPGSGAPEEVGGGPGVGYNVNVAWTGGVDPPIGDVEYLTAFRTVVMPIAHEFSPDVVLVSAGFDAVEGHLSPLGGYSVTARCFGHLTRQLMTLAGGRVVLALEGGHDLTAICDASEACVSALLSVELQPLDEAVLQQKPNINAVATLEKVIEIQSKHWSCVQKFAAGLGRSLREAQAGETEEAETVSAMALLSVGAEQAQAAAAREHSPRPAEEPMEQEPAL

IC50 (HDAC5): > 50 µM
activity for HDAC5 (in words) (HDAC5): no activity
IC50 (HDAC8): > 50 µM
activity for HDAC8 (in words) (HDAC8): no activity
IC50 [2]: 0.48 ± 0.01 µM
IC50 (HDAC11): 1.8 ± 0.106 µM
inhibition of HDAC11 (in words) (HDAC11): weak inhibition
IC50 [3]: 1.54 ± 0.03 µM
IC50 (HDAC6): 0.0045 ± 0.00021 µM
IC50 (HDAC1): 0.00873 ± 0.00046 µM
inhibition at 0.5 µM (HDAC1; read-out: Inhibition% (inhibition rate, IR) against HDAC1, at a concentration of 500 nM, duplicate): 99.2%
IC50 (HDAC2): 0.0235 ± 0.00103 µM
Structure (SMILES): COc1ccc(CN2[C@@H](C(=O)NCCCCCCC(=O)NO)Cc3c([nH]c4ccccc34)[C@@H]2C2CC2)cc1 [Compound 13d, (1S,3R)-1-Cyclopropyl-N-(7-(hydroxyamino)-7-oxoheptyl)-2-(4-methoxybenzyl)-2,3,4,9-tetrahydro-1H-pyrido[3,4-b]indole-3-carboxamide]
inhibition at 10 µM (SR): 84%
inhibition at 10 µM (SW-620): 100%
inhibition at 10 µM (OVCAR-4): 59.4%
inhibition at 10 µM (786-0): 82.7%
inhibition at 10 µM (MDA-MB-435): 100%
inhibition at 10 µM (MOLT-4): 87.8%
inhibition at 10 µM (MCF7): 93.6%
inhibition at 10 µM (CAKI-1): 96%
inhibition at 10 µM (PC-3): 80.9%
inhibition at 10 µM (U251): 100%
inhibition at 10 µM (NCI-H322M): 90.5%
inhibition at 10 µM (OVCAR-5): 100%
IC50 [1]: > 50 µM
inhibition at 10 µM (IGROV1): 100%
inhibition at 10 µM (UACC-62): 100%
inhibition at 10 µM (HOP-92): 100%
inhibition at 10 µM (UACC-257): 90.1%
inhibition at 10 µM (NCI/ADR-RES): 38%
inhibition at 10 µM (MDA-MB-231/ATCC): 100%
inhibition at 10 µM (OVCAR-8): 97.3%
inhibition at 10 µM (KM12): 87.5%
inhibition at 10 µM (NCI-H460): 93.6%
inhibition at 10 µM (CCRF-CEM): 80.3%
inhibition at 10 µM (SNB-75): 89.8%
inhibition at 10 µM (NCI-H226): 71.9%
inhibition at 10 µM (DU-145): 90.6%
inhibition at 10 µM (HOP-62): 86%
inhibition at 10 µM (A498): 100%
inhibition at 10 µM (TK-10): 100%
inhibition at 10 µM (OVCAR-3): 96.8%
inhibition at 10 µM (BT-549): 74.5%
